# Shown are actives, neighbours in structure and some others; about 2.1% of the full set was active somewhere.
# STEP inh: STEP (human) phosphatase inhibition; actives 0.25% (n = 360,000); AID 588621; inhibition, % at 20 µM; P54829; recombinant STEP, OMFP fluorogenic substrate, fluorescence;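 active means inhibition at 20 µM, scaled per plate between control wells, above about 37%, limit read from the data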;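 further: 0% = DMSO with enzyme and substrate and 100% = substrate only without enzyme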
#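 Test system: STEP tyrosine phosphatase / Reagent: OMFP at 25 µM / Doses: 20 µM, 1% DMSO / Read-out: percent inhibition scaled to no-enzyme and uninhibited-enzyme controls, plate-pattern corrected / Detection: FITC-channel fluorescence of OMFP product / Medium: Bis-Tris buffer pH 6.0, 2.5 mM DTT, 0.005% Tween 20 / Schedule: 20 min at room temperature, dark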
# Scp1 inh: blocks human Scp-1 phosphatase activity | Q9GZU7 | Recombinant Scp1, phosphopeptide, malachite green phosphate absorbance | inhibition, % at 20 µM | actives 0.88% (n = 340,000);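 active means inhibition above about 50% at 20 µM, limit read from the data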;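 further: plate controls were DMSO wells with enzyme for no effect and wells lacking enzyme for full effect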
#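 Times: enzyme reaction 45 min at room temperature, colour 5 min, stabilisation 30 min. Material: SCP-1 catalytic fragment, aa 76-261. Medium: Acidic Tris acetate buffer with magnesium and detergent. Signal: colorimetric free-phosphate detection, absorbance 630 nm. Read-out basis: % inhibition of SCP-1 phosphate liberation. Reagent: Phosphorylated 17-residue peptide substrate.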
# SUMO1 PPI mod: alters human SUMO1 binding to SIM partners; AID 602429; inhibition, % at 20 µM; P63165; actives 0.33% (n = 360,000); SUMO1 binding to a labelled peptide, TR-FRET, 1 h; in the data active means inhibition above about 37%
# GRK2 inh: human GRK2 inhibition via aptamer displacement. P25098. bead flow cytometry, FAM-aptamer displacement from GRK2. inhibition of aptamer binding, % at 10 µM. actives 0.59% (n = 330,000). AID 488847;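 active means inhibition of aptamer binding above 40%, roughly 3 SD of noise, on plates passing a quality check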;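 further: median bead fluorescence of bound FAM aptamer so fluorescent compounds give negative values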
# LMPTP inh: LMPTP (human) inhibition; actives 0.22% (n = 360,000); recombinant LMPTP-A, OMFP fluorogenic substrate, fluorescence intensity; P24666; inhibition, % at 20 µM;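 active means compounds that cut the enzyme signal by at least half of the control window in the single-dose screen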;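 further: plate controls were DMSO wells with enzyme plus substrate for no effect and substrate without enzyme for full effect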
#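 Buffer or medium: Bis-Tris pH 6.0, DTT, detergent; Assay system: LMPTP-A enzyme; Quantity: 0.625 nM enzyme; Detection: endpoint fluorescence intensity; Times: 50 min dark incubation at room temperature; Controls: substrate-only low control, DMSO enzyme-plus-substrate high control; Doses: single 20 µM dose; Read-out: percent inhibition versus substrate-only and uninhibited controls; Reagent: 400 µM OMFP.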
# DNMT1 block: blocks human DNA methyltransferase DNMT1; DNMT1 molecular beacon, Hinp1I cleavage, fluorescence; inhibition (reported as % activation of signal), % at 10 µM; actives 0.83% (n = 360,000); in the data active means inhibition above about 50%
# Target sequence (P26358 504-1616 limits assumed): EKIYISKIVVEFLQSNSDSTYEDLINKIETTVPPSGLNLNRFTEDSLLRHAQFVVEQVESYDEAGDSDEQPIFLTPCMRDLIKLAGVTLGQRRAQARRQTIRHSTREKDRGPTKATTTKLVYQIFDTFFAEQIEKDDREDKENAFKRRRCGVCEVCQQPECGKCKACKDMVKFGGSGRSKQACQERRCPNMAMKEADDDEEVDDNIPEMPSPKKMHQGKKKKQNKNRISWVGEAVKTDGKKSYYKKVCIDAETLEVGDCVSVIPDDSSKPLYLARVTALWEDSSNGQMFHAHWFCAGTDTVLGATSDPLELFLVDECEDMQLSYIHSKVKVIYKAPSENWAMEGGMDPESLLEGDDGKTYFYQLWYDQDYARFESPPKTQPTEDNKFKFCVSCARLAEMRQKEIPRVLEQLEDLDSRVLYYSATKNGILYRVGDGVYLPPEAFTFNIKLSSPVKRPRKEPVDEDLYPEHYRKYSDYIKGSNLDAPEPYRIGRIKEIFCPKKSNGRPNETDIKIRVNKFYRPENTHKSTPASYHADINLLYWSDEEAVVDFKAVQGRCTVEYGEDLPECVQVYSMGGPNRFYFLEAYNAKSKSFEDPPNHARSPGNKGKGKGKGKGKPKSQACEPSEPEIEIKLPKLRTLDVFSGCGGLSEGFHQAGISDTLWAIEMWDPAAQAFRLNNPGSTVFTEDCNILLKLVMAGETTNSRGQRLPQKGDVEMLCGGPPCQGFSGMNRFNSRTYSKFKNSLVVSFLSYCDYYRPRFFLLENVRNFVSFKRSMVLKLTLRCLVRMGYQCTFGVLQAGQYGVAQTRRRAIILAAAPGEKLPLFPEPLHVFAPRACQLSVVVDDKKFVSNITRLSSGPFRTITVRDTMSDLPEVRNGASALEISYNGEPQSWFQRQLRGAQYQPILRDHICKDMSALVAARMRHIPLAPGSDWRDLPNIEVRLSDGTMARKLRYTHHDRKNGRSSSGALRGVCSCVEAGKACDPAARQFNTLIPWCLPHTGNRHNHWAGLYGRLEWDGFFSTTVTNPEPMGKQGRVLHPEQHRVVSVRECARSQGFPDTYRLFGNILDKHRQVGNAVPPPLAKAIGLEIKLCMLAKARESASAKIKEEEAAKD
# Active calls of the source: *; nt = no result given.
SMILES,STEP inh,Scp1 inh,SUMO1 PPI mod,GRK2 inh,LMPTP inh,DNMT1 block
Cc1ccc(-c2nc(N)s[n+]2-c2ccccc2)cc1,0,88*,3,0,1,1
O=C(O)c1ccccc1NS(=O)(=O)c1ccc(NN=Cc2cccc(Cl)c2)c([N+](=O)[O-])c1,7,-13,33,2,83*,35
Cc1cc(C(=O)COC(=O)c2cc(O)c3ccccc3c2O)c(C)n1CC1CCCO1 (stereo not given),1,74*,31,nt,2,-30
Cc1nn(-c2ccc(Cl)c(Cl)c2)c(=O)c2ccccc12,0,0,-7,1,-4,19
O=C(Nc1ccc(F)cc1)N[C@H]1CC[C@H](CCNS(=O)(=O)c2cccc(Cl)c2)O[C@@H]1CO,nt,nt,3,nt,0,nt
CCC(=O)c1cc2c(C)cc(=O)oc2c(C)c1OC(C)=O,1,-4,2,83*,-1,8
CCN1C(Nc2ccccc2)=NC[C@@H]1CC(C)C,1,-8,2,4,-2,4
COC(=O)c1cc2c(n1S(=O)(=O)c1ccc(C)cc1)C(=O)C(=O)c1[nH]cc(C(=O)OCc3ccccc3)c1-2,1,-3,-4,nt,0,82*
C#CCOCCOCCOCCNc1nc(N2CCN(C(=O)CCCCCCCCCCNC(=O)[C@H](CO)n3cc(CCCSC)nn3)CC2)nc(N2CCN(C(=O)CCCCCCCCCCNC(=O)[C@H](CCCN=C(N)N)n3cc(C[C@@H](C)CC)nn3)CC2)n1,19,63*,90*,0,17,-105
COc1cccc(NC(=S)NC(=O)/C=C/c2ccco2)c1,0,-5,16,3,12,32
O=C(O)c1cc(-c2ccc(/C=c3\sc4nc5ccc(Br)cc5n4c3=O)o2)ccc1Cl,nt,nt,nt,19,nt,nt
Clc1nssc1=Nc1ccc(Br)cc1,7,-1,-12,nt,50*,-3
Nc1nonc1-n1nnc(C(=O)N/N=C/c2cc(Cl)ccc2O)c1CN1CCCCCC1,0,nt,7,2,0,50*
COc1ccc2nc(C)cc(N/N=C/c3ccc(F)cc3)c2c1,3,-3,-4,0,7,55*
CC1(C(=O)O)CCCN1C(=O)c1cccc(F)c1 (stereo not given),-1,nt,1,nt,-1,2
CN1/C(=C\C=[N+](C)c2ccccc2)C(C)(C)c2ccccc21,0,72*,-4,2,-2,1
COC(=O)c1cc(C(=O)N2CCN(c3cccc(C)c3C)CC2)cc([N+](=O)[O-])c1,2,5,61*,0,0,-6
O=C(O)CCCNC(=O)/C=C/c1ccco1,4,72*,-1,26,4,88*
CCc1nc2ccc(C(=O)N3CCN(S(=O)(=O)CC)CC3)cn2c1N(C)C(=O)c1cccc(OC)c1,-2,nt,0,nt,-2,2
NC(=O)N/N=C/c1ccc([N+](=O)[O-])o1,2,4,-30,5,-1,-6
COC/C=C/C1=CC2=CC(=O)C(C)(O)C(=O)C2=CO1 (stereo not given),nt,nt,nt,87*,nt,nt
Cc1cc(NC(=O)c2ccccc2)nc2c1c(=O)oc1ccccc12,2,-15,52*,0,2,1
COc1ccc(/C(C)=N/Nc2ccccc2Cl)c(O)c1,9,27,58*,6,0,22
Cc1ccc(/C=c2/sc3nnc(-c4ccccc4Cl)n3c2=O)o1,5,49,19,1,1,22
Nc1c(C(=O)NC2CC2)sc2nc3c(c(-c4ccco4)c12)CC/C3=C/c1ccco1,15,84*,95*,2,71*,91*
CCNC(=O)OCc1cn(-c2ccc(Cl)cc2)nn1,0,-4,-3,3,0,2
COc1ccc2nc3cc(Cl)ccc3c(Nc3ccc(O)c(CN4CCN(C)CC4)c3)c2c1,6,-10,-65,nt,22,68*
COc1ccc(C)cc1N1CC(C(=O)Nc2cccc(C(=O)NC3CC3)c2)CC1=O (stereo not given),-2,nt,-3,nt,-2,-3
O=[N+]([O-])c1ccc(N/N=C/c2cccc(O)c2)cc1,1,-12,-34,0,7,-21
